The values below come from ChEMBL document CHEMBL1121933 (1982).

The species named for test [1] is Canis familiaris. Briefly: Intrinsic activity was measured on the dog carotid artery. Type of test: functional, Canis lupus familiaris.
The species entered for test [2] is Canis familiaris. Briefly: Apparent affinity was measured on the dog carotid artery. Format: functional, Canis lupus familiaris.
The species entered for test [3] is Cavia porcellus. In words: Relative affinity compared to substance P was measured in guinea pig ileum. Format: functional. A digest of the protocol: (§1)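 Guinea pig ileum (animals 200-400 g, both sexes) from animals killed by stunning and exsanguination. Concentration-response curves built by consecutive additions of drug to the bath.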
The species named for test [4] is Cavia porcellus. Briefly: Intrinsic activity was measured on the guinea pig ileum. Format: functional. A digest of the protocol:
as §1

The species named for test [5] is Cavia porcellus. In words: Apparent affinity was measured on the guinea pig ileum. Type of test: functional. Put shortly: as §1
The species named for test [6] is Oryctolagus cuniculus. Briefly: Apparent affinity was measured on the rabbit mesenteric vein. Format: functional. Put shortly:
(§2)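 Rabbit mesenteric vein from rabbits killed by stunning and exsanguination. Concentration-response curves built by consecutive drug additions to the bath fluid.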

For test [7], the species on record is Oryctolagus cuniculus. In words: Relative affinity compared to substance P was measured in rabbit mesenteric vein. Type of test: functional. Put shortly: as §2
In test [8] the test system is Rattus norvegicus. In words: Relative potency compared substance P - change in blood pressure in anesthetized rat. Format: functional. Put shortly:
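Rats 200-250 g, anesthetized with urethane (1.4 g/kg, sc). Peptides injected into the jugular vein. Blood pressure recorded directly via a cannula in the right carotid artery with a mercury manometer on a kymograph-driven smoked drum.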

Test [9] is filed under the species Canis familiaris. Briefly: Relative affinity compared to substance P was measured in the dog carotid artery. Format: functional, Canis lupus familiaris.
For test [10], the species on record is Oryctolagus cuniculus. In words: Intrinsic activity was measured on the rabbit mesenteric vein. Format: functional. Put shortly:
as §2

For the compound `CSCC[C@H](NC(=O)[C@H](CC(C)C)NC(=O)CNC(=O)[C@H](Cc1ccccc1)NC(=O)[C@H](Cc1c[nH]c2ccccc12)NC(=O)[C@H](CCC(N)=O)NC(=O)[C@H](CCC(N)=O)NC(=O)[C@@H]1CCCN1C(=O)[C@H](CCCCN)NC(=O)[C@@H]1CCCN1C(=O)[C@@H](N)CCCN=C(N)N)C(N)=O`, the Alphax10E in [1] and in test [4] was 1 throughout. The pD2 in [2] is listed as 9.56; in test [5], 8.38; in test [6], 6.55. The RA is reported as 39.7 in [3], 10 in test [7] and 37.1 in [9]. Moreover, the RP in [8] is listed as 51.

Regarding `CC[C@H](C)[C@H](NC(=O)[C@H](Cc1ccccc1)NC(=O)[C@H](CCC(N)=O)NC(=O)[C@H](CCC(N)=O)NC(=O)[C@@H]1CCCN1C(=O)[C@H](CCCCN)NC(=O)[C@@H]1CCCN1C(=O)[C@@H](N)CCCN=C(N)N)C(=O)NCC(=O)N[C@@H](CC(C)C)C(=O)N[C@@H](CCSC)C(N)=O`, the RA in test [3] and in [7] was 100 throughout. For the same compound, the Alphax10E in [4] and in test [10] was 1 throughout. In addition, the pD2 in test [5] was found to be 8.78; in test [6] it was 7.55. The same compound displayed an RP in test [8] of 100.

Turning to `CSCC[C@H](NC(=O)[C@H](CC(C)C)NC(=O)[C@@H](Cc1ccccc1)NC(=O)[C@@H](CC(C)C)NC(=O)[C@H](Cc1ccccc1)NC(=O)[C@H](CCC(N)=O)NC(=O)[C@H](CCC(N)=O)NC(=O)[C@@H]1CCCN1C(=O)[C@H](CCCCN)NC(=O)[C@@H]1CCCN1C(=O)[C@@H](N)CCCN=C(N)N)C(N)=O`, the Alphax10E in test [1] came out at 1. Also, the pD2 in [2] came to 7.89; in [5], 6.83. Also, the results for the RA in test [3], in test [7] and in test [9] were 1.2, below 0.01 and 0.8, respectively. This compound returned an RP in test [8] of 1.3.

Turning to `CSCC[C@H](NC(=O)[C@H](CC(C)C)NC(=O)CNC(=O)[C@@H](Cc1c[nH]c2ccccc12)NC(=O)[C@H](Cc1ccccc1)NC(=O)[C@H](CCC(N)=O)NC(=O)[C@H](CCC(N)=O)NC(=O)[C@@H]1CCCN1C(=O)[C@H](CCCCN)NC(=O)[C@@H]1CCCN1C(=O)[C@@H](N)CCCN=C(N)N)C(N)=O`, the Alphax10E in test [1] and in test [4] was 1 throughout. Moreover, the pD2 in test [2] is reported as 7.12; in test [5], 6.68; in test [6] it was 4.92. Moreover, the results for the RA in test [3], in test [7] and in test [9] were 0.8, 0.3 and 0.2, respectively. In addition, the RP in [8] stood at 0.8.

`CSCC[C@H](NC(=O)[C@H](CC(C)C)NC(=O)CNC(=O)[C@H](Cc1ccccc1)NC(=O)[C@H](CC(C)C)NC(=O)[C@H](CCC(N)=O)NC(=O)[C@H](CCC(N)=O)NC(=O)[C@@H]1CCCN1C(=O)[C@H](CCCCN)NC(=O)[C@@H]1CCCN1C(=O)[C@@H](N)CCCN=C(N)N)C(N)=O`: the Alphax10E in test [1] and in [4] was 1 each time. Moreover, the pD2 in [2] came out at 7.64; in test [5], 7.15; in [6], 5.66. In addition, the RA amounted to 2.3 in test [3], 1.3 in test [7] and 0.4 in [9]. The same compound yielded an RP in test [8] of 0.8.

In the case of `COc1ccc(C[C@H](NC(=O)[C@H](Cc2ccccc2)NC(=O)[C@H](CCC(N)=O)NC(=O)[C@H](CCC(N)=O)NC(=O)[C@@H]2CCCN2C(=O)[C@H](CCCCN)NC(=O)[C@@H]2CCCN2C(=O)[C@@H](N)CCCN=C(N)N)C(=O)NCC(=O)N[C@@H](CC(C)C)C(=O)N[C@@H](CCSC)C(N)=O)cc1`, the Alphax10E in test [1], in test [4] and in test [10] was 1 throughout. Further, the pD2 in [2] came to 9.98; in [5], 8.78; in test [6], 7.55. Also, the results for the RA in test [3], in [7] and in test [9] were 100, 100 and 95, respectively. In test [8], this compound yielded an RP of 100.

Consider `CSCC[C@H](NC(=O)[C@H](CC(C)C)NC(=O)CNC(=O)[C@H](CC1CCCCC1)NC(=O)[C@H](Cc1ccccc1)NC(=O)[C@H](CCC(N)=O)NC(=O)[C@H](CCC(N)=O)NC(=O)[C@@H]1CCCN1C(=O)[C@H](CCCCN)NC(=O)[C@@H]1CCCN1C(=O)[C@@H](N)CCCN=C(N)N)C(N)=O`, for which the RA in test [3] and in [7] was 100 in each case. For the same compound, the Alphax10E in [4] and in [10] was 1 each time. For the same compound, the pD2 in test [5] was 8.78; in test [6], 7.55. Further, the RP in [8] came out at 100.

Take `CSCC[C@H](NC(=O)[C@H](CC(C)C)NC(=O)CNC(=O)[C@H](CC(C)C)NC(=O)[C@H](Cc1ccccc1)NC(=O)[C@H](CCC(N)=O)NC(=O)[C@H](CCC(N)=O)NC(=O)[C@@H]1CCCN1C(=O)[C@H](CCCCN)NC(=O)[C@@H]1CCCN1C(=O)[C@@H](N)CCCN=C(N)N)C(N)=O`: the Alphax10E in test [1] is 1; in [4] it was 1; in test [10], 0.8. The results for the pD2 in [2], in [5] and in test [6] were 9.81, 8.61 and 6.92, respectively. For the same compound, the RA in [3] was found to be 68; in test [7], 23.6; in [9], 64. Also, in test [8], the RP turned out to be 70.

The compound H-RPKPQQFGGFM-NH2 returned an Alphax10E in test [1] of 1. For the same compound, the pD2 is given as 7.33 in test [2] and 5.31 in test [5]. Besides, the RA is given as below 0.1 in [3], below 0.1 in [7] and 0.2 in test [9]. Moreover, the RP in [8] is given as 0.07.

For `COc1ccc(C[C@H](NC(=O)[C@H](CCC(N)=O)NC(=O)[C@H](CCC(N)=O)NC(=O)[C@@H]2CCCN2C(=O)[C@H](CCCCN)NC(=O)[C@@H]2CCCN2C(=O)[C@@H](N)CCCN=C(N)N)C(=O)N[C@@H](Cc2ccccc2)C(=O)NCC(=O)N[C@@H](CC(C)C)C(=O)N[C@@H](CCSC)C(N)=O)cc1`, the figures for the RA in test [3] and in test [7] were 31 and 20.5, respectively. Besides, the Alphax10E stood at 1 in test [4] and 0.8 in [10]. The pD2 is 8.27 in [5] and 6.87 in [6]. Besides, the RP in test [8] was 31.

For `CSCC[C@H](NC(=O)[C@H](Cc1ccccc1)NC(=O)CNC(=O)[C@@H](C)NC(=O)[C@H](Cc1ccccc1)NC(=O)[C@H](CCC(N)=O)NC(=O)[C@H](CCC(N)=O)NC(=O)[C@@H]1CCCN1C(=O)[C@H](CCCCN)NC(=O)[C@@H]1CCCN1C(=O)[C@@H](N)CCCN=C(N)N)C(N)=O`, the Alphax10E in [1] is given as 1. The pD2 in test [2] turned out to be 8.15; in test [5] it was 4.73. For the same compound, the RA in test [3] was below 0.01; in test [7], below 0.1; in test [9] it was 1.4. Moreover, the RP in test [8] was found to be 0.09.

For the compound `CSCC[C@H](NC(=O)[C@H](CC(C)C)NC(=O)CNC(=O)[C@H](Cc1ccccc1)NC(=O)[C@H](CC1CCCCC1)NC(=O)[C@H](CCC(N)=O)NC(=O)[C@H](CCC(N)=O)NC(=O)[C@@H]1CCCN1C(=O)[C@H](CCCCN)NC(=O)[C@@H]1CCCN1C(=O)[C@@H](N)CCCN=C(N)N)C(N)=O`, the values for the Alphax10E in [1], in test [4] and in [10] were 1, 1 and 0.8, respectively. Further, the pD2 in test [2] came out at 8.8; in test [5], 8.08; in test [6], 6.66. In addition, the RA was found to be 20 in [3], 13.2 in test [7] and 6.4 in [9]. This compound also showed an RP in [8] of 21.

With `CSCC[C@H](NC(=O)[C@H](CC(C)C)NC(=O)[C@@H](CC(C)C)NC(=O)[C@H](Cc1ccccc1)NC(=O)[C@H](Cc1ccccc1)NC(=O)[C@H](CCC(N)=O)NC(=O)[C@H](CCC(N)=O)NC(=O)[C@@H]1CCCN1C(=O)[C@H](CCCCN)NC(=O)[C@@H]1CCCN1C(=O)[C@@H](N)CCCN=C(N)N)C(N)=O`, the Alphax10E in test [1] and in test [4] was 1 throughout. Also, the pD2 in test [2] came to 7.49; in test [5] it was 7.21; in test [6], 5.11. Further, the RA in test [3] is reported as 2.7; in test [7] it was 0.4; in test [9], 0.3. For the same compound, in [8], the RP stood at 0.7.

As for H-RPKPQQLLGLM-NH2, the Alphax10E in test [1] is given as 1. Moreover, the pD2 in test [2] is recorded as 6.38; in test [5], 5.29. Besides, the RA in test [3] was below 0.1; in [7], below 0.01; in test [9], below 0.1. The compound further came in with an RP in test [8] of 0.2.

For `CSCC[C@H](NC(=O)[C@H](CC(C)C)NC(=O)CNC(=O)[C@H](Cc1ccccc1)NC(=O)[C@@H](Cc1c[nH]c2ccccc12)NC(=O)[C@H](CCC(N)=O)NC(=O)[C@H](CCC(N)=O)NC(=O)[C@@H]1CCCN1C(=O)[C@H](CCCCN)NC(=O)[C@@H]1CCCN1C(=O)[C@@H](N)CCCN=C(N)N)C(N)=O`, the Alphax10E in test [1] and in test [4] was 1 in each case. Besides, the results for the pD2 in test [2] and in test [5] were 7.33 and 5.9, respectively. The values for the RA in [3], in test [7] and in test [9] were 0.2, below 0.1 and 0.2, respectively. Moreover, in [8], the RP amounted to 0.2.
